Measured values of several laboratories.
Lines come from different studies, so protocols differ.
LRRK2: Leucine-rich repeat serine/threonine-protein kinase 2 (LRRK2, Homo sapiens, UniProt Q5S007)
LRRK2 G2019S: Leucine-rich repeat serine/threonine-protein kinase 2 (LRRK2, Homo sapiens, UniProt Q5S007, G2019S)

`CCN(CC)CCNC(=O)c1c(C)[nH]c(/C=C2\C(=O)Nc3ccc(F)cc32)c1C` has a remaining signal of 3.34% (LRRK2; cell-free assay; 0.5 µM).
For `COc1cc(-c2cc(-c3ccc(N4CCNCC4)cc3)cnc2N)cc(OC)c1OC`, the inhibition was 33% (LRRK2; enzyme activity; inhibitor; 1 µM).
For `N#CCCc1ccc2c(c1)-c1[nH]c3ccc([N+](=O)[O-])cc3c1CC(=O)N2`, the remaining signal was 73.8% (LRRK2; cell-free assay; 0.5 µM).
`COc1cc(Cl)c(C(=O)N[C@@H](CN[C@H]2CC[C@@H](N)CC2)Cc2ccc(C#N)cc2)cc1-c1ccc(CN[C@H](C)c2ccc(C)cc2)o1` has a remaining activity of 104% (LRRK2; enzyme activity; inhibitor; 1 µM).
With `O=C(Nc1cnn(-c2csc(C(=O)NC3COC3)c2)c1)Nc1c(F)cccc1Cl` the remaining activity was 91.3% (LRRK2; enzyme activity; inhibitor; 5 µM).
With `COc1ccc2c(c1)O[C@@H](c1ccc(OC)c(OC)c1)C[C@H]2NC(=O)C1(c2ccc3c(c2)OC(F)(F)O3)CC1` the remaining binding was 87% (LRRK2; cell-free assay; competition with immobilised ligand; 1 µM).
`Cc1cc(NC(=O)c2cccc3cc(-c4cccc5[nH]nc(N)c45)ccc23)ccc1F` has an activity vs control of 98% (LRRK2; enzyme activity; inhibitor; 0.1 µM).
`Cc1ccc(C(=O)Nc2ccc(CN3CCN(C)CC3)c(C(F)(F)F)c2)cc1C#Cc1cnc2cccnn12` has a remaining activity of 83% (LRRK2; enzyme activity; inhibitor; 23.5 nM).
The remaining activity of `CC(C)(C)c1nc2c(s1)c1nc(N)ncc1c1ccc(NS(=O)(=O)c3c(F)cccc3F)c(F)c12` is reported as 93% (LRRK2; enzyme activity; inhibitor; radiometric; 1 µM).
For `Cc1c(NC(=O)c2cc(C(N)=O)nc3cc(F)ccc23)c(C(F)(F)F)nn1Cc1ccc(C(C)(C)C)cc1`, the remaining binding was 100% (LRRK2 G2019S; cell-free assay; competition with immobilised ligand; 1 µM).
`Cc1cnc(NC2CCOCC2)nc1-n1cnc(C(=O)NC(CN)c2cc(F)cc(Cl)c2)c1` (stereo not shown) gave a remaining activity of 95% (LRRK2; enzyme activity; inhibitor; radiometric; 1 µM).
For `FC(F)(F)c1ccc2c(c1)nc(-c1cccnc1)n2C1CC1`, the remaining binding was 100% (LRRK2 G2019S; cell-free assay; competition with immobilised ligand; 1 µM).
For `CN(C)C1CCN(CC#Cc2nn(C3CCCC3)c3nc(NCc4ccccc4)ncc23)C1` (stereo not shown), the inhibition was 7% (LRRK2; enzyme activity; inhibitor; FRET; 10 µM).
With `O=C(O)c1cc(-c2ccc(C3CCNCC3)cc2)c2ccc(-c3ccc(C(F)(F)F)cc3)cc2c1` the remaining binding was 100% (LRRK2; cell-free assay; competition with immobilised ligand; 1 µM).
For `Cc1sc(C(=O)NC2COC2)cc1-n1cc(NC(=O)Nc2c(F)cccc2Cl)cn1`, the remaining activity was 101% (LRRK2; enzyme activity; inhibitor; 10 µM).
`CNCc1ccccc1-c1csc([C@H](C)Nc2nc(C)nc3cc(OC)c(OC)cc23)c1` gave a remaining binding of 84% (LRRK2 G2019S; cell-free assay; competition with immobilised ligand; 1 µM).
`Nc1ncnc2occ(-c3ccc(NC(=O)Nc4cc(C(F)(F)F)ccc4F)cc3)c12` gave a remaining signal of 12% (LRRK2 G2019S; cell-free assay; inhibitor; 20 µM).
With `O=C1Nc2ccc(Cl)cc2C1=Cc1cc(Cl)c(O)c(Cl)c1` the remaining signal was 11% (LRRK2; cell-free assay; 0.5 µM).
The remaining binding of `Cc1nc(Cc2cccc(C(F)(F)F)c2)sc1-c1ccc(C(N)=O)nc1` is reported as 92% (LRRK2; cell-free assay; competition with immobilised ligand; 1 µM).
